pIC50: −log10 of the molar value. Calls of active or inactive are those of the source. No cut-off for these calls is given here.
Legend:
HCT-116 = assay: Cytotoxicity in human HCT-116 cells assessed as reduction in cell viability incubated for 72 hrs by MTS assay; format: functional, cell-based; conditions: HCT-116, 72 h
Outline: (§1)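 Cells seeded at 5 × 10^3 cells/well, kept overnight at 37 °C, then exposed to inhibitors at various concentrations for 72 h. Viability read with a freshly mixed PMS (0.92 mg/mL) : MTS (2 mg/mL) reagent at 1:19, incubated 3 h at 37 °C, A490 measured. […] Triplicate; mean ± SD.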

MDA-MB-231 = assay: Cytotoxicity in human MDA-MB-231 cells assessed as reduction in cell viability incubated for 72 hrs by MTS assay; format: functional, cell-based; conditions: MDA-MB-231, 72 h
Outline: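 Triple-negative breast cancer line seeded at 5 × 10^3 cells/well, held overnight at 37 °C, then exposed to inhibitor over a concentration range for 72 h. Viability read out with a fresh 1:19 mix of PMS (0.92 mg/mL) and MTS (2 mg/mL), incubated 3 h at 37 °C, A490 measured.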

A549 = assay: Cytotoxicity in human A549 cells assessed as reduction in cell viability incubated for 72 hrs by MTS assay; format: functional, cell-based; conditions: A549, 72 h; outline: as §1
[1] = target: T1, beta-catenin-B-cell lymphoma 9 protein complex (Homo sapiens, UniProt P35222); assay: Inhibition of protein interaction between beta-catenin (unknown origin)/BCL9 in HEK293 cells transfected with beta-catenin assessed as reduction in Wnt/beta-catenin transactivation incubated for 24 hrs by Wnt-responsive TOP-Flash luciferase reporter assay; format: cell-based
T1 sequence (P35222 whole entry): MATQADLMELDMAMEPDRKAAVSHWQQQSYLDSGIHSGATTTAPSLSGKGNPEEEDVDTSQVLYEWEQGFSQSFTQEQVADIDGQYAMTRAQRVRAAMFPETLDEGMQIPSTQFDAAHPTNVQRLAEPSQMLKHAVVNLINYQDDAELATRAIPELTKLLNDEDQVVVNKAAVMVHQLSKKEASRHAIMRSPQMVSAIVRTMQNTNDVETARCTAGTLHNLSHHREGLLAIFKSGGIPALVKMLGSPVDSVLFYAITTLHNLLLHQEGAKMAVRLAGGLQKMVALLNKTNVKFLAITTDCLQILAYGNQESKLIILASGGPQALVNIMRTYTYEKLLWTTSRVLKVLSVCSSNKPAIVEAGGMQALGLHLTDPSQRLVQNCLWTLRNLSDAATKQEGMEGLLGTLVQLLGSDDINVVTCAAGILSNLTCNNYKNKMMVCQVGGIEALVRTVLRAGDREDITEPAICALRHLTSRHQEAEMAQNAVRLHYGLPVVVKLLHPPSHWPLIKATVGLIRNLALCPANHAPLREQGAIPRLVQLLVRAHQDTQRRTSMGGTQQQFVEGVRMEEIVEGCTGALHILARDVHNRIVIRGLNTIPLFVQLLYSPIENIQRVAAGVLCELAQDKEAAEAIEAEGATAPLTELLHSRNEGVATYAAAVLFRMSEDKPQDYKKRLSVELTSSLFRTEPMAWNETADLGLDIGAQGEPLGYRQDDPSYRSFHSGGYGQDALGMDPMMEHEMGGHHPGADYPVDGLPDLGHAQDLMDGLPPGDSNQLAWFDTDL
T1 sequence (O00512 whole entry): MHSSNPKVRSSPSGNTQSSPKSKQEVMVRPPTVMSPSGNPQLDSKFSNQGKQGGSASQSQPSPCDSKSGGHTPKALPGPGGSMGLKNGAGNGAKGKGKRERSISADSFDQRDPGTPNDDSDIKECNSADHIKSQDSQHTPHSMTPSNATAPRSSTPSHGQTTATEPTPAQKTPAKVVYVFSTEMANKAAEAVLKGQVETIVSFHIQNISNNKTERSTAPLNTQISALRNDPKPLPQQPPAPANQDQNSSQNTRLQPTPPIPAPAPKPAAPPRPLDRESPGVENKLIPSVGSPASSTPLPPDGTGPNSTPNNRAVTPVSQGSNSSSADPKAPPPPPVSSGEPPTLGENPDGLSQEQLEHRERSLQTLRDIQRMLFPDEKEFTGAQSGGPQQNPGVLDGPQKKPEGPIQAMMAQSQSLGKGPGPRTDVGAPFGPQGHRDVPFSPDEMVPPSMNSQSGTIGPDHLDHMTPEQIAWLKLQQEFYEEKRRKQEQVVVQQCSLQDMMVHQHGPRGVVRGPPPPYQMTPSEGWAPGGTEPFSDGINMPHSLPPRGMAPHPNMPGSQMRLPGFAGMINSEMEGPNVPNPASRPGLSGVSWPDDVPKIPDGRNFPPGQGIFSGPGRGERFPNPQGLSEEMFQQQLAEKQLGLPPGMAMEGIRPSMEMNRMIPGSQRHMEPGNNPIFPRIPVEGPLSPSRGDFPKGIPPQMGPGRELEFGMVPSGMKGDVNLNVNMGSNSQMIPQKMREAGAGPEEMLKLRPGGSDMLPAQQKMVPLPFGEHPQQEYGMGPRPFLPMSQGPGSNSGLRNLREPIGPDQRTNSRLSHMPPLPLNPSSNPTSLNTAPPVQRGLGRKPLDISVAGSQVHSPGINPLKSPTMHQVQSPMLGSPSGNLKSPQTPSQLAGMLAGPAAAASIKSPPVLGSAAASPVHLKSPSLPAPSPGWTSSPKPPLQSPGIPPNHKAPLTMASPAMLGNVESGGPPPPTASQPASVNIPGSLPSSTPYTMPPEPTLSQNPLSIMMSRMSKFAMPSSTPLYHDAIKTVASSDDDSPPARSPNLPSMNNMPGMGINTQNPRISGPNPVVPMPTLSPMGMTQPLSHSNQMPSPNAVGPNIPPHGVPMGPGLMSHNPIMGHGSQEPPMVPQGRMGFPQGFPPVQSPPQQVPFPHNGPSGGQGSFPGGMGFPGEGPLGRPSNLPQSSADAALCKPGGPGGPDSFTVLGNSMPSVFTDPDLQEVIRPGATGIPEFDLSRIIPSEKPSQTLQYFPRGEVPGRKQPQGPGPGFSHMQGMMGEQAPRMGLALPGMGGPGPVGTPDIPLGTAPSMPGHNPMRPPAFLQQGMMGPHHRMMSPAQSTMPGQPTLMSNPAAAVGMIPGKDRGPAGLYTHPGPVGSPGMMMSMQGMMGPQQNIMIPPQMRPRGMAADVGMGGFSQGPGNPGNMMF
Outline: (§2)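 HEK293 cells were cotransfected using FuGENE6 with 45 ng TOPFlash or FOPFlash reporter, 135 ng pcDNA3.1-β-catenin and 20 ng pCMV-RL normalization reporter. After 24 h in DMEM with 10% FBS at 37 °C, inhibitors or DMSO were added for 24 h. Reporter activity was read with a dual luciferase system, normalized, and compared with DMSO-treated cells. Triplicate.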

[2] = target: T1, beta-catenin-B-cell lymphoma 9 protein complex; assay: Inhibition of protein interaction between beta-catenin (unknown origin)/BCL9 in human SW480 cells transfected with beta-catenin assessed as reduction in Wnt/beta-catenin transactivation incubated for 24 hrs by Wnt-responsive TOP-Flash luciferase reporter assay; format: cell-based
[3] = target: beta-catenin-B-cell lymphoma 9 protein complex (Homo sapiens) (UniProt P35222+O00512); assay: Inhibition of protein interaction between beta-catenin (unknown origin)/BCL9 in HEK293 cells transfected with beta-catenin assessed as reduction in Wnt/beta-catenin transactivation incubated for 24 hrs by Wnt-responsive FOP-Flash luciferase reporter assay; format: cell-based; outline: as §2

| SMILES | pIC50 [1] | pIC50 [2] | inhibition [3] | pIC50 (HCT-116) | pIC50 (MDA-MB-231) | pIC50 (A549) |
| --- | --- | --- | --- | --- | --- | --- |
| Cl.Cl.O=C(Nc1ccc(O[C@H]2CCNC2)c(-c2ccc(F)cc2)c1)c1ccc(O[C@H]2CCNC2)c(C2CCC(C(F)(F)F)CC2)c1 (stereo partly drawn) | 5.00 | 5.00 | Active | 5.25 | 5.64 | 5.32 |
| Cl.Cl.O=C(Nc1ccc(O[C@H]2CCNC2)c(-c2ccc(F)cc2)c1)c1ccc(O[C@H]2CCNC2)c(-c2ccc(F)c(F)c2)c1 | 5.35 | 5.54 | Active | – | – | – |
| Cl.Cl.O=C(Nc1ccc(O[C@H]2CCNC2)c(-c2ccc(F)cc2)c1)c1cnc(O[C@H]2CCNC2)c(-c2ccc(F)c(F)c2)c1 | 4.66 | 5.23 | Active | 5.06 | 5.44 | 4.59 |
| Cl.Cl.O=C(Nc1ccc(O[C@@H]2CCNC2)c(-c2cccc(-c3nn[nH]n3)c2)c1)c1ccc(O[C@H]2CCNC2)c(-c2ccc(F)c(F)c2)c1 | 4.60 | 4.60 | inactive | 4.26 | 4.14 | < 3.40 |

More lines, main results first:

| pIC50 [1] | pIC50 [2] | inhibition [3] | SMILES | pIC50 (HCT-116) | pIC50 (MDA-MB-231) | pIC50 (A549) |
| --- | --- | --- | --- | --- | --- | --- |
| 5.00 | 4.92 | Active | Cl.Cl.O=C(Nc1ccc(O[C@H]2CCNC2)c(-c2ccc(F)cc2)c1)c1ccc(O[C@H]2CCNC2)c(-c2ccc3cc(F)ccc3c2)c1 | 5.25 | 5.68 | 5.43 |
| – | 5.70 | Active | Cc1cc(F)ccc1-c1cc(NC(=O)c2ccc(O[C@H]3CCNC3)c(-c3ccc(F)c(F)c3)c2)ccc1O[C@H]1CCNC1.Cl.Cl | 5.25 | 5.39 | 5.00 |
| 5.21 | 5.92 | Active | Cl.Cl.O=C(Nc1ccc(O[C@H]2CCNC2)c(-c2ccc(F)cc2)c1)c1ccc(O[C@H]2CCNC2)c(-c2ccc3ccsc3c2)c1 | 5.12 | 5.55 | 5.03 |

Source: ChEMBL document CHEMBL4680104, “Structure-Based Optimization of Small-Molecule Inhibitors for the β-Catenin/B-Cell Lymphoma 9 Protein-Protein Interaction” (J Med Chem, 2018)
